Laboratory results from ChEMBL document CHEMBL1124186, “Synthesis and evaluation of tylosin-related macrolides modified at the aldehyde function: a new series of orally effective antibiotics” (1988).
In brackets after ≈: the same amount, converted by molar mass.

Legend:
Haemophilus influenzae = assay: In vitro antimicrobial activity against Haemophilus influenzae.; format: functional
Staphylococcus aureus = assay: In vitro antimicrobial activity against Staphylococcus aureus X1; format: functional
Streptococcus pneumoniae [1] = assay: In vivo effective dose against experimental infections in mice Streptococcus pneumoniae park when administered orally; format: functional; conditions: po
Streptococcus pneumoniae [2] = assay: In vivo effective dose against experimental infections in mice Streptococcus pneumoniae park when administered sc; format: functional
Streptococcus pyogenes [3] = assay: In vivo effective dose against experimental infections in rodent caused by Streptococcus pyogenes C203 when administered sc; format: functional
Streptococcus pneumoniae [4] = assay: In vitro antimicrobial activity against Streptococcus pneumoniae; format: functional
[5] = tested on: Staphylococcus epidermidis; assay: In vitro antimicrobial activity against Staphylococcus epidermidis EPI1; format: functional
Enterococcus faecium = assay: In vitro antimicrobial activity against Streptococcus faecium X66; format: functional, streptococcus fae-cium
Streptococcus pyogenes [6] = assay: In vitro antimicrobial activity against Streptococcus pyogenes C203; format: functional
Streptococcus pyogenes [7] = assay: In vivo effective dose against experimental infections in rodent caused by Streptococcus pyogenes C203 when administered orally; format: functional; conditions: po
Streptococcus pyogenes [8] = assay: Activity against Streptococcus pyogenes C203 when administered orally; format: functional; conditions: po
Procedure, shortened: (§1)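 Mouse protection test: infected mice were dosed twice, at 1 and 5 h postinfection, either subcutaneously or orally. […] The result is expressed as ED50 in mg/kg × 2.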

Streptococcus pyogenes [9] = assay: Activity against Streptococcus pyogenes C203 when administered sc; format: functional; procedure, shortened: as §1
Streptococcus pyogenes [10] = assay: Antimicrobial activity against Streptococcus pyogenes C203; format: functional

SMILES	MIC (Haemophilus influenzae) [µg/mL]	MIC (Staphylococcus aureus) [µg/mL]	ED50 (Streptococcus pneumoniae [1]) [mg/kg]	ED50 (Streptococcus pneumoniae [2]) [mg/kg]	ED50 (Streptococcus pyogenes [3]) [mg/kg]	MIC (Streptococcus pneumoniae [4]) [µg/mL]	MIC [5] [µg/mL]	MIC (Enterococcus faecium) [µg/mL]	MIC (Streptococcus pyogenes [6]) [µg/mL]	ED50 (Streptococcus pyogenes [7]) [mg/kg]	ED50 (Streptococcus pyogenes [8]) [mg/kg]	ED50 (Streptococcus pyogenes [9]) [mg/kg]	MIC (Streptococcus pyogenes [10]) [µg/mL]
CC[C@H]1OC(=O)C[C@@H](O)[C@H](C)[C@@H](O[C@@H]2O[C@H](C)[C@@H](O)[C@H](N(C)C)[C@H]2O)[C@@H](CCOc2cccc(Oc3ccccc3)c2)C[C@@H](C)C(=O)/C=C/C(C)=C/[C@@H]1CO[C@@H]1O[C@H](C)[C@@H](O)[C@@H](OC)[C@H]1OC	16 (≈ 17 µM)	0.5 (≈ 0.531 µM)	46	> 20	> 10	0.25 (≈ 0.265 µM)	0.5 (≈ 0.531 µM)	0.5 (≈ 0.531 µM)	0.25 (≈ 0.265 µM)	35	–	–	–
CC[C@H]1OC(=O)C[C@@H](O)[C@H](C)[C@@H](O[C@@H]2O[C@H](C)[C@@H](O)[C@H](N(C)C)[C@H]2OC(C)=O)[C@@H](CCOc2ccccc2)C[C@@H](C)C(=O)/C=C/C(C)=C/[C@@H]1CO[C@@H]1O[C@H](C)[C@@H](O)[C@@H](OC)[C@H]1OC	–	–	–	–	–	–	–	–	–	–	9	1	1 (≈ 1.12 µM)
